Laboratory results published in ChEMBL document CHEMBL5532760, “Synergy between the clavanins as a weapon against multidrug-resistant Enterobacter cloacae” (2024).
Values after ≈ are worked out from the molar mass of the structure shown. Values joined by “and” are separate entries in the source; they are usually repeats but may differ in a detail not shown here. Identical values can stand only once. Where a SMILES comes first, the peptide text is derived from it. [ ]: non-standard residue; d: D form. Dopa = N[C@@H](Cc1ccc(O)c(O)c1)C(=O)O

Experiments:
Enterobacter cloacae [1] = test: Antibacterial activity against Enterobacter cloacae 0136 at pH 5.5 incubated for 18 to 20 hrs by broth microdilution method; format: functional; settings: time 18-20 hrs
Procedure, shortened: (§1)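 E. cloacae AR#0136 grown at 37 °C with shaking at 234 rpm to mid-log (OD600 0.4–0.6) in MHB. For pH 5.5 the medium was adjusted with 0.1 M HCl before autoclaving; the pH 7.4 medium was not adjusted. Peptides were twofold serially diluted; final inoculum 5×10^5 CFU/mL; 37 °C for 18–20 h. MIC taken as the lowest concentration with no visible growth.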

Enterobacter cloacae [2] = test: Antibacterial activity against Enterobacter cloacae 0136 at pH 7.4 incubated for 18 to 20 hrs by broth microdilution method; format: functional; settings: time 18-20 hrs; procedure, shortened: as §1

For H-GIGKFLHSAKKFGKAFVGEIMNS-NH2, the MIC (Enterobacter cloacae [1]) was 4 µM and 4.9 µg/mL and the MIC (Enterobacter cloacae [2]) was 4 µM and 4.9 µg/mL.

H-LFKLLGKIIHHVGNFVHGFSHVF-NH2 was tested, and the MIC (Enterobacter cloacae [1]) was 8 µM and 23 µg/mL and the MIC (Enterobacter cloacae [2]) was > 128 µM and 368 µg/mL.

In the case of H-VFQFLGRIIHHVGNFVHGFSHVF-NH2, the MIC (Enterobacter cloacae [1]) is reported as 128 µM and 344 µg/mL and the MIC (Enterobacter cloacae [2]) is reported as > 128 µM and 344 µg/mL.

For CC[C@H](C)[C@H](NC(=O)[C@H](CCCNC(=N)N)NC(=O)CNC(=O)[C@H](CC(C)C)NC(=O)[C@H](CC(C)C)NC(=O)[C@H](CCCCN)NC(=O)[C@H](Cc1ccccc1)NC(=O)[C@H](C)N)C(=O)N[C@H](C(=O)N[C@@H](Cc1cnc[nH]1)C(=O)N[C@@H](Cc1cnc[nH]1)C(=O)N[C@H](C(=O)NCC(=O)N[C@@H](CC(N)=O)C(=O)N[C@@H](Cc1ccccc1)C(=O)N[C@H](C(=O)N[C@@H](Cc1ccc(O)c(O)c1)C(=O)NCC(=O)N[C@@H](Cc1ccccc1)C(=O)N[C@@H](CO)C(=O)N[C@@H](Cc1cnc[nH]1)C(=O)N[C@H](C(=O)N[C@@H](Cc1ccccc1)C(=O)O)C(C)C)C(C)C)C(C)C)[C@@H](C)CC (H-AFKLLGRIIHHVGNFV[Dopa]GFSHVF-OH), the MIC (Enterobacter cloacae [1]) was 8 µM and 23 µg/mL and the MIC (Enterobacter cloacae [2]) was > 128 µM and 371 µg/mL.

In the case of CC[C@H](C)[C@H](NC(=O)[C@H](CCCCN)NC(=O)CNC(=O)[C@H](CC(C)C)NC(=O)[C@H](CC(C)C)NC(=O)[C@H](Cc1cnc[nH]1)NC(=O)[C@H](Cc1ccccc1)NC(=O)[C@@H](N)C(C)C)C(=O)N[C@H](C(=O)N[C@@H](Cc1cnc[nH]1)C(=O)N[C@@H](Cc1cnc[nH]1)C(=O)N[C@H](C(=O)NCC(=O)N[C@@H](CC(N)=O)C(=O)N[C@@H](Cc1ccccc1)C(=O)N[C@H](C(=O)N[C@@H](Cc1ccc(O)c(O)c1)C(=O)NCC(=O)N[C@@H](Cc1ccccc1)C(=O)N[C@@H](CO)C(=O)N[C@@H](Cc1cnc[nH]1)C(=O)N[C@H](C(=O)N[C@@H](Cc1ccccc1)C(=O)O)C(C)C)C(C)C)C(C)C)[C@@H](C)CC, the MIC (Enterobacter cloacae [1]) is reported as 46 µg/mL (≈ 17.1 µM) and the MIC (Enterobacter cloacae [2]) is reported as > 128 µM and 372 µg/mL.

With H-VFQFLGKIIHHVGNFVHGFSHVF-NH2 the MIC (Enterobacter cloacae [1]) was > 128 µM and 341 µg/mL and the MIC (Enterobacter cloacae [2]) was > 128 µM and 341 µg/mL.

In the case of H-FLRFIGSVIHGIGHLVHHIGVAL-NH2, the MIC (Enterobacter cloacae [1]) is reported as 11 µg/mL and the MIC (Enterobacter cloacae [2]) is reported as 348 µg/mL.
